Results taken from ChEMBL document CHEMBL3124833, “Achiral pyrazinone-based inhibitors of the hepatitis C virus NS3 protease and drug-resistant variants with elongated substituents directed toward the S2 pocket” (J Med Chem, 2014).
Converted amounts (≈) assume the structure as drawn.

How the values were obtained:
[1] = Inhibition of full-length wild-type HCV NS3 protease; design: species or system Hepacivirus hominis
Outline: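 Ki was determined in vitro with full-length NS3 protease (genotype 1a construct, expressed and purified by earlier methods) and the central part of NS4A as cofactor.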

NS3 protease [2] = biological target: NS3 protease (Hepatitis C virus subtype 1b, UniProt Q0ZMF1, A156T); assay: Inhibition of full-length HCV NS3 protease A156T mutant; design: species or system Hepacivirus hominis
Outline: (§1)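 Ki determined in vitro against full-length NS3 protease variants carrying A156T, D168V or R155K substitutions, with the central part of NS4A as cofactor. Enzymes were expressed and purified by previously published methods. The R155K variant (genotype 1a) had the Arg→Lys change introduced at position 155 by PCR.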

[3] = Intrinsic clearance in human liver microsomes at 1 uM up to 40 mins by LC-MS/MS analysis in presence of NADPH; assay type: ADME
Outline: (§2)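 Compounds were incubated with pooled human liver microsomes (0.5 mg/mL) over 0–40 min. In vitro t1/2 and intrinsic clearance (Clint, μL/min/mg) were calculated with previously published models.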

[4] = Solubility of the compound in phosphate buffered saline at pH 7.4 after 1 hr by LC-MS/MS analysis; assay type: physicochemical
Outline: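 Solubility was measured in phosphate-buffered saline at pH 7.4 with a final DMSO concentration of 1%.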

NS3 protease [5] = biological target: NS3 protease (Hepacivirus C, UniProt C1KIQ2, D168V); assay: Inhibition of full-length HCV NS3 protease D168V mutant; design: species or system Hepacivirus hominis; outline: as §1
[6] = Half life in human liver microsomes at 1 uM by LC-MS/MS analysis; assay type: ADME; outline: as §2
[7] = Apparent permeability from apical to basolateral side in human Caco2 cells at 10 uM by LC-MS analysis; assay type: ADME, cell-based; settings: Caco-2
Outline: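 Apparent permeability coefficients (Papp) were derived from transport rates across Caco-2 cell monolayers. The assay used a modified, more physiological medium because the compounds adsorbed strongly to plasticware.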

Cc1c(Cl)nc(NC(=O)OC(C)(C)C)c(=O)n1C(C(=O)Nc1ccccc1C(=O)NS(=O)(=O)c1ccc(C(F)(F)F)cc1)c1ccccc1 (configuration not stated)
Ki [1]: 3800 nM

CC(C)(C)NC(=O)Nc1nc(Cl)c(-c2ccc(Br)cc2)n(CC(=O)Nc2ccccc2C(=O)NS(=O)(=O)c2ccc(C(F)(F)F)cc2)c1=O
Ki [1]: 380 nM

CC(C)(C)NC(=O)Nc1nc(Cl)c(-c2cccc(Br)c2)n(CC(=O)Nc2ccccc2C(=O)NS(=O)(=O)c2ccc(C(F)(F)F)cc2)c1=O
Ki [1]: 600 nM

CC(C)(C)NC(=O)Nc1nc(Cl)c(-c2ccccc2Br)n(CC(=O)Nc2ccccc2C(=O)NS(=O)(=O)c2ccc(C(F)(F)F)cc2)c1=O
Ki [1]: 400 nM

CC(C)(C)NC(=O)Nc1nc(Cl)c(Cc2ccc(Br)cc2)n(CC(=O)Nc2ccccc2C(=O)NS(=O)(=O)c2ccc(C(F)(F)F)cc2)c1=O
Ki [1]: 440 nM

CC(C)(C)NC(=O)Nc1nc(Cl)c(Cc2cccc(Br)c2)n(CC(=O)Nc2ccccc2C(=O)NS(=O)(=O)c2ccc(C(F)(F)F)cc2)c1=O
Ki [1]: 290 nM

CC(C)(C)NC(=O)Nc1nc(Cl)c(Cc2ccccc2Br)n(CC(=O)Nc2ccccc2C(=O)NS(=O)(=O)c2ccc(C(F)(F)F)cc2)c1=O
Ki [1]: 250 nM

CC(C)(C)NC(=O)Nc1nc(Cl)c(-c2ccc(-c3cccnc3)cc2)n(CC(=O)Nc2ccccc2C(=O)NS(=O)(=O)c2ccc(C(F)(F)F)cc2)c1=O
Ki (NS3 protease [2]): 740 nM | microsomal CLint at 1 µM [3]: 17 µL/min/mg | solubility at 1 h [4]: 53 µM (≈ 41.5 µg/mL) | Ki (NS3 protease [5]): 1520 nM | Ki [1]: 440 nM | half-life at 1 µM [6]: 82 min | Papp A→B at 10 µM [7]: 7 ×10⁻⁶ cm/s

CC(C)(C)NC(=O)Nc1nc(Cl)c(-c2cccc(-c3cccnc3)c2)n(CC(=O)Nc2ccccc2C(=O)NS(=O)(=O)c2ccc(C(F)(F)F)cc2)c1=O
Ki [1]: 390 nM

CC(C)(C)NC(=O)Nc1nc(Cl)c(-c2ccccc2-c2cccnc2)n(CC(=O)Nc2ccccc2C(=O)NS(=O)(=O)c2ccc(C(F)(F)F)cc2)c1=O
Ki [1]: 2100 nM

CC(C)(C)NC(=O)Nc1nc(Cl)c(Cc2ccc(-c3cccnc3)cc2)n(CC(=O)Nc2ccccc2C(=O)NS(=O)(=O)c2ccc(C(F)(F)F)cc2)c1=O
Ki [1]: 540 nM

CC(C)(C)NC(=O)Nc1nc(Cl)c(Cc2cccc(-c3cccnc3)c2)n(CC(=O)Nc2ccccc2C(=O)NS(=O)(=O)c2ccc(C(F)(F)F)cc2)c1=O
Ki [1]: 810 nM

CC(C)(C)NC(=O)Nc1nc(Cl)c(Cc2ccccc2-c2cccnc2)n(CC(=O)Nc2ccccc2C(=O)NS(=O)(=O)c2ccc(C(F)(F)F)cc2)c1=O
Ki [1]: 1100 nM

CC(C)(C)NC(=O)Nc1nc(Cl)c(Cc2ccccc2)n(C(C(=O)Nc2ccccc2C(=O)NS(=O)(=O)c2ccc(C(F)(F)F)cc2)c2ccccc2)c1=O (configuration not stated)
Ki [1]: 700 nM

CC(C)(C)NC(=O)Nc1nc(Cl)cn(CC(=O)Nc2ccccc2C(=O)NS(=O)(=O)c2ccc(C(F)(F)F)cc2)c1=O
Ki [1]: 1900 nM

CC(C)(C)NC(=O)Nc1nc(Cl)c(CCc2ccccc2)n(CC(=O)Nc2ccccc2C(=O)NS(=O)(=O)c2ccc(C(F)(F)F)cc2)c1=O
microsomal CLint at 1 µM [3]: < 13 µL/min/mg | solubility at 1 h [4]: 23 µM (≈ 16.9 µg/mL) | Ki [1]: 120 nM | half-life at 1 µM [6]: > 100 min | Papp A→B at 10 µM [7]: 0.3 ×10⁻⁶ cm/s

CC(C)(C)NC(=O)Nc1nc(Cl)c(CCCc2ccccc2)n(CC(=O)Nc2ccccc2C(=O)NS(=O)(=O)c2ccc(C(F)(F)F)cc2)c1=O
Ki [1]: 140 nM

CC(C)(C)NC(=O)Nc1nc(Cl)c(COCc2ccccc2)n(CC(=O)Nc2ccccc2C(=O)NS(=O)(=O)c2ccc(C(F)(F)F)cc2)c1=O
microsomal CLint at 1 µM [3]: 17 µL/min/mg | solubility at 1 h [4]: 22 µM (≈ 16.5 µg/mL) | Ki [1]: 560 nM | half-life at 1 µM [6]: 81 min | Papp A→B at 10 µM [7]: 4 ×10⁻⁶ cm/s

CC(C)(C)NC(=O)Nc1nc(Cl)c(Cc2ccc3ccccc3c2)n(CC(=O)Nc2ccccc2C(=O)NS(=O)(=O)c2ccc(C(F)(F)F)cc2)c1=O
Ki [1]: 330 nM

CC(C)(C)NC(=O)Nc1nc(Cl)c(Cc2cccc3ccccc23)n(CC(=O)Nc2ccccc2C(=O)NS(=O)(=O)c2ccc(C(F)(F)F)cc2)c1=O
Ki [1]: 290 nM

CCCCCc1c(Cl)nc(NC(=O)NC(C)(C)C)c(=O)n1CC(=O)Nc1ccccc1C(=O)NS(=O)(=O)c1ccc(C(F)(F)F)cc1
microsomal CLint at 1 µM [3]: 33 µL/min/mg | solubility at 1 h [4]: 21 µM (≈ 14.7 µg/mL) | Ki [1]: 160 nM | half-life at 1 µM [6]: 42 min | Papp A→B at 10 µM [7]: 0.04 ×10⁻⁶ cm/s

CC(C)(C)NC(=O)Nc1nc(Cl)c(CCC2CCCCC2)n(CC(=O)Nc2ccccc2C(=O)NS(=O)(=O)c2ccc(C(F)(F)F)cc2)c1=O
Ki (NS3 protease [2]): 170 nM | microsomal CLint at 1 µM [3]: 52 µL/min/mg | solubility at 1 h [4]: 31 µM (≈ 22.9 µg/mL) | Ki (NS3 protease [5]): 320 nM | Ki [1]: 110 nM | half-life at 1 µM [6]: 27 min | Papp A→B at 10 µM [7]: 0.12 ×10⁻⁶ cm/s

Cc1c(Cl)nc(NC(=O)NC(C)(C)C)c(=O)n1C(C(=O)NC(CC1CCC1)C(=O)C(N)=O)c1ccccc1 (configuration not stated)
Ki [1]: 6200 nM

CC(C)(C)NC(=O)Nc1nc(Cl)c(Cc2ccccc2)n(CC(=O)Nc2ccccc2C(=O)NS(=O)(=O)c2ccc(C(F)(F)F)cc2)c1=O
Ki [1]: 660 nM

CC(C)(C)NC(=O)Nc1nc(Cl)c(Cc2ccccc2)n(CC(=O)NC(CC2CCC2)C(=O)C(N)=O)c1=O (configuration not stated)
Ki [1]: 7100 nM

Cc1c(Cl)nc(NC(=O)NC(C)(C)C)c(=O)n1C(C(=O)Nc1ccccc1C(=O)NS(=O)(=O)c1ccc(C(F)(F)F)cc1)c1ccccc1 (racemic)
Ki (NS3 protease [2]): 930 nM | microsomal CLint at 1 µM [3]: 26 µL/min/mg | solubility at 1 h [4]: 38 µM (≈ 27.3 µg/mL) | Ki (NS3 protease [5]): 1260 nM | Ki [1]: 390 nM | half-life at 1 µM [6]: 54 min | Papp A→B at 10 µM [7]: 1.1 ×10⁻⁶ cm/s

COc1ccc2c(O[C@@H]3C[C@H]4C(=O)N[C@]5(C(=O)O)C[C@H]5/C=C\CCCCC[C@H](NC(=O)OC5CCCC5)C(=O)N4C3)cc(-c3csc(NC(C)C)n3)nc2c1 [CILUPREVIR]
Ki (NS3 protease [2]): 120 nM | Ki (NS3 protease [5]): 200 nM | Ki [1]: 0.089 nM

CCC[C@H](NC(=O)[C@@H]1[C@H]2CCC[C@H]2CN1C(=O)[C@@H](NC(=O)[C@@H](NC(=O)c1cnccn1)C1CCCCC1)C(C)(C)C)C(=O)C(=O)NC1CC1 [TELAPREVIR]
Ki (NS3 protease [2]): 6100 nM | Ki (NS3 protease [5]): 3.9 nM | Ki [1]: 15 nM
